How the values were obtained:
Assay type in all cases: biochemical
Homo sapiens SAMHD1 [1] = target: T1, Homo sapiens SAMHD1 (Homo sapiens, UniProt Q9Y3Z3); assay: Tight-binding inhibition of SAMHD1; conditions: read-out: Ki (Morrison equation, tight-binding); 100 nM SAMHD1, 500 μM dTTP (5×KM), eq. 4 & 5
Homo sapiens SAMHD1 [2] = target: T1, Homo sapiens SAMHD1; assay: Lineweaver-Burk plot and mechanism of inhibition of SAMHD1
In short: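 Same GTP/dATP pre-activation and coupled MESG/PNP/Ppx1/PPase system. Final: 100 nM SAMHD1, 10 μM GTP, 500 nM dATP, 5 mM MgCl2. Reactions started with inhibitor (up to 4 μM) premixed into dTTP stocks of 0.625–10 mM. A360 followed for 20 min. Initial rates shown as a double-reciprocal plot and globally fitted to a competitive-inhibition equation for Kis. Mean ± SD of three independent experiments.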

Homo sapiens SAMHD1 [3] = target: T1, Homo sapiens SAMHD1; assay: Steady-state kinetics of activated SAMHD1 with dTTP; conditions: read-out: KM of dTTP; 100 nM SAMHD1 activated with GTP and dATP, dTTP 8.4-500 μM
In short: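 Recombinant SAMHD1 (HisTrap, then size-exclusion purified) pre-activated stepwise with GTP then dATP, diluted, and mixed with MESG/PNP/Ppx1/PPase coupling cocktail. Final: 100 nM enzyme, 10 μM GTP, 500 nM dATP, 500 μM MESG, […], 10 nM Ppx1 and PPase. Buffer: HEPES pH 8.0, NaCl, MgCl2, TCEP, glycerol. dTTP 8.4–500 μM. A360 over 20 min. Rates corrected for 3 Pi/dTTP. Michaelis-Menten fit. Three independent experiments.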

T1 sequence (Q9Y3Z3 114-626): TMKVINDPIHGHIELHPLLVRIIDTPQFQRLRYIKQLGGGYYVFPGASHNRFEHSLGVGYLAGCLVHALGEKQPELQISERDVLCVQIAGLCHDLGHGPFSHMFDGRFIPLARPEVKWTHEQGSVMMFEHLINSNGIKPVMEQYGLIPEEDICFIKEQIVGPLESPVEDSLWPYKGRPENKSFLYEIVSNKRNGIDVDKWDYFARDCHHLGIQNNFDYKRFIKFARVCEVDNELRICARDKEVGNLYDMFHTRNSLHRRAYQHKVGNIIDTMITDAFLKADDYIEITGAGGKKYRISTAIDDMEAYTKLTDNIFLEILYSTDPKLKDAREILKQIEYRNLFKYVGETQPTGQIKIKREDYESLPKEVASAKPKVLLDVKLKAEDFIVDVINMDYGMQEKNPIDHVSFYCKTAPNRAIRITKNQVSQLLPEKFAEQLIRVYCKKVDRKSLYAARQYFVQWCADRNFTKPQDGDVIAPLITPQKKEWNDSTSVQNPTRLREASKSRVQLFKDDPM

| SMILES | Ki (Homo sapiens SAMHD1 [1]) | Mode of inhibition (Homo sapiens SAMHD1 [2]; double-reciprocal Lineweaver-Burk plot, varied dTTP) | Kis (global inhibition constant, competitive fit) (Homo sapiens SAMHD1 [2]; varied dTTP and dGPNPP (up to 4 μM), global fit) | Km (Homo sapiens SAMHD1 [3]) |
| --- | --- | --- | --- | --- |
| Nc1ccn([C@H]2C[C@H](O)[C@@H](COP(=O)(O)NP(=O)(O)OP(=O)(O)O)O2)c(=O)n1 [dCPNPP, 2'-Deoxycytidine-5'-[(α,β)-imido]triphosphate] | 67 ± 8 nM | – | – | – |
| Nc1nc2c(ncn2[C@H]2C[C@H](O)[C@@H](COP(=O)(O)NP(=O)(O)OP(=O)(O)O)O2)c(=O)[nH]1 [dGPNPP, 2'-Deoxyguanosine-5'-[(α,β)-imido]triphosphate] | 25 ± 7 nM | competitive inhibition | 53 ± 7.0 nM | – |
| Cc1cn([C@H]2C[C@H](O)[C@@H](COP(=O)(O)OP(=O)(O)OP(=O)(O)O)O2)c(=O)[nH]c1=O [dTTP, 2’-Deoxythymidine-5’-triphosphate] | – | – | – | 102 ± 9.4 µM |
